Screening results (PubChem)
BB579 growth dn: growth inhibitors of yeast BB579 in restrictive medium, primary screen, yeast lifespan-shortening project, S. cerevisiae. hit rate 0.51% among 140,000. OD615, 48 h. inhibition, % at 10 µM;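 active = inhibition above a set limit, 3 SD over the mean compound inhibition, cut at about 44% in these data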
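Test system: Saccharomyces cerevisiae DeaD strain BB579, replicative lifespan model yeast | Buffer or medium: Restrictive CSMM-D medium | Doses: One dose, 10 µM compound with 0.25% DMSO | Incubation: 48 h exposure, 30 °C | Detection: Culture absorbance at 615 nm | Control set: Amphotericin B at 10 µg/mL as positive control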
Yeast life ext: compounds extending yeast replicative lifespan, primary screen, S. cerevisiae, OD615 | S. cerevisiae growth with nicotinamide; deaD strain in restrictive glucose medium | inhibition of the nicotinamide effect, % at 10 µM | hit rate 0.68% among 130,000;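 active = inhibition above a set limit, placed 3 SD over the median of all compounds, cut at about 26% in these data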;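 note: 0% = nicotinamide-treated wells and 100% = cells grown without nicotinamide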
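Assay system: engineered S. cerevisiae DeaD replicative-lifespan strain, galactose-grown log-phase cells; medium: restrictive CSMM-D dextrose medium; also added: nicotinamide, 1.5 mM, co-present with compound; schedule: 48 h compound exposure at 30 °C, humidified; detection: absorbance at 615 nm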
Measles CPE: compounds protecting cells from measles virus cytopathic effect, primary screen, measles RdRp inhibitor project, single point, MLSMR library, absorbance; protection (pct of control), % at 4 µM; AID 841, 2007; hit rate 1.5% among 140,000; Measles virus-infected cells, CPE protection; in the data active = protection mostly above about 24%, no sharp cut-off; inactive = mostly below about 26%
RAM inhibit: inhibitors of the yeast RAM network, primary screen, dse1pr::URA3 reporter, 5-FOA selection; S. cerevisiae dse1pr::URA3 reporter, 5-FOA growth OD615, 2 d; analog-sensitive cbk1-as2 kinase mutant strain; inhibition, % at 50 µM; AID 868, 2007; hit rate 1.8% among 190,000;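 active = inhibition above a set limit, 3 SD over mean compound inhibition, cut at about 8.4% in these data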;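 note: 0% = DMSO-only wells with no growth and 100% = 10 µM 1-NA-PP1 full growth; inhibition rescues growth on 5-FOA so higher OD means more RAM inhibition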
* hit, by the source's call; · = no result given. Hits are enriched below; roughly 3.6% of the tested compounds scored in any of these assays.

SMILES	BB579 growth dn	Yeast life ext	Measles CPE	RAM inhibit
C=CCNC1=C(Cl)C(=O)c2ccccc2C1=O	60.2*	-7.0	26.6	2.5
O=C(COc1ccccc1)Nc1ccc(OC(F)(F)C(F)F)c(NC(=O)COc2ccccc2)c1	-41.9	-3.3	3.0	9.8*
O=C(Nc1ccc(O)c(-c2nc3ccccc3o2)c1)C1(c2ccc(Br)cc2)CCCC1	-29.5	-0.2	8.9	5.7
C=CCn1c(SCC(=O)Nc2cc(OC)c(NC(=O)c3ccco3)cc2OC)nnc1-c1ccncc1	-3.9	·	6.6	8.6*
COc1ccc2[nH]c(=O)c(CN(CCCN3CCOCC3)C(=O)NCc3ccccc3)cc2c1	28.8	-5.1	6.1	-1.2
Cc1nn(Cc2cccc(C(=O)NCC(C)C)c2)c(C)c1Br	-11.7	·	27.2*	-0.1
CCCCNC(=S)N(Cc1ccco1)Cc1cc2cc3c(cc2[nH]c1=O)OCCO3	-9.5	0.3	22.1	8.5*
O=C(Cn1nc([N+](=O)[O-])nc1Br)NC(c1ccccc1)c1ccccc1	-40.0	11.4	10.7	6.5
CC(=O)N1CCN(CCN=CC2=C(O)CC(c3cccs3)CC2=O)CC1 (configuration not stated)	-14.7	35.9*	14.7	-0.9
Cc1cccc(CSC2=CS(=O)(=O)c3ccccc3N2)c1	-5.5	-13.6	42.4*	1.8
CCN1C(=O)CSc2ccc(C(=O)NCc3ccc(OC)cc3)cc21	-9.9	-6.9	36.3*	0.2
COc1ccc(C(=O)C(OC(=O)c2ccccc2)c2ccccc2)cc1 (configuration not stated)	-4.5	-3.2	1.5	10.4*
C=CCNC(=S)N1CCN(CCN=CC2=C(O)CC(c3cccs3)CC2=O)CC1 (configuration not stated)	-12.4	9.3	32.6	0.9
O=C(Nc1ccc2c(c1)C(=O)NC2=O)c1ccc(S(=O)(=O)N2CCCC2)cc1	·	·	·	8.4
O=C(NC(=S)Nc1ccc(S(=O)(=O)Nc2nccs2)cc1)c1ccc(F)c(F)c1	11.6	-0.8	29.6*	0.1
C=CCN(C(=O)CNC(=O)c1ccco1)C(C(=O)NC1CCCCC1)c1ccccc1 (configuration not stated)	-22.4	-18.6	4.9	9.2*
O=C(C[n+]1cccc(NC(=O)c2ccccc2)c1)c1ccc(NC(=O)c2ccccc2)cc1	-69.4	-9.7	9.1	11.3*
Cc1ccc(S(=O)(=O)Nc2c3ccccc3nc(=O)n2-c2ccccc2)cc1	-9.8	-5.4	35.0*	4.2
O=[N+]([O-])c1cc(CN2CCCC2)c2cccnc2c1O	60.2*	-2.8	4.8	1.3
COC(=O)c1sc(-c2ccccc2)cc1NC(=O)c1ccc(F)cc1	-28.6	1.1	19.9	2.8
CC(C)CC(=O)NC(=S)Nc1nc(-c2ccc(Cl)cc2)cs1	-32.1	13.3	7.6	5.7
COCCn1c(SCC(=O)NCc2ccc3c(c2)OCO3)nc2ccccc2c1=O	·	·	·	1.0
C=CCSc1nnc(NC(=O)c2cn(CC)c3nc(C)ccc3c2=O)s1	·	·	·	3.2
COC(=O)C1=C(C(=O)OC)C(c2cc(Br)ccc2O)c2sc(=O)[nH]c2S1 (configuration not stated)	-16.2	61.3*	11.4	0.7
NNC(=O)c1ccc(CSc2cccc3cccnc23)cc1	·	·	·	-0.4
SMILES	BB579 growth dn	Yeast life ext	Measles CPE	RAM inhibit
Cc1ccc(NC(=O)CSc2nc3[nH]ncc3c(=O)[nH]2)c(C)c1	·	·	·	1.9
FC(F)(F)c1cccc(N2CCc3cn[nH]c32)c1	22.2	-28.9	38.6*	0.1
Cc1ccc(CSc2ncnc3c2cnn3-c2ccc(C)cc2)cc1	-28.2	4.5	9.7	9.5*
c1ccc(-c2nc3c(ccc4ccccc43)[nH]2)nc1	71.7*	·	12.8	-0.4
CN(Cc1nc(-c2cccs2)no1)CC(O)c1ccccc1 (configuration not stated)	·	·	·	-0.5
Cc1ccc(N2NC(=O)/C(=C\c3cc4c(cc3[N+](=O)[O-])OCO4)C2=O)cc1C	-46.3	48.6*	16.1	-0.4
Nc1ccc(Sc2cnn(-c3ccccc3)c(=O)c2Cl)cc1	-21.4	-9.7	5.8	3.3
O=C(NN=C1C2CC3CC1CC(Cl)(C3)C2)c1ccccn1	·	·	·	0.1
COC(=O)C(CC(=O)c1cccc(OC)c1)c1ccc(F)cc1 (configuration not stated)	·	·	·	0.3
CC(C)(C)NC(=O)C(c1ccc(F)cc1)N(Cc1ccccc1Cl)C(=O)c1ccn[nH]1 (configuration not stated)	·	·	·	2.6
O=C(NNC(=O)c1ccc([N+](=O)[O-])cc1Cl)c1ccncc1	-31.5	6.7	23.1	1.8
Cc1ccc(-c2cc(-c3ccccc3[N+](=O)[O-])[nH]n2)c(O)c1	-27.0	-10.7	4.0	1.7
CCOc1ccccc1/C=N/Nc1ccccc1[N+](=O)[O-]	-15.0	2.7	1.0	9.8*
Oc1ccc(-c2[nH]ncc2-c2ccc(Cl)cc2)c(O)c1	-32.3	-23.5	7.8	-0.1
CCc1c(O)nc(SCC(=O)Nc2ccc3c(c2)CCC3)[nH]c1=O	-2.9	-13.0	20.3	4.4
CCNS(=O)(=O)c1ccc(CCC(=O)NCc2ccc(C)cc2)cc1	·	·	·	0.7
Cc1ccc(C2=[N+]([O-])C3(CCCCC/C3=N\O)N(O)C2(C)C)o1 (configuration not stated)	-22.9	-1.0	32.5	1.4
CCOC(=O)C1CCN(c2ncnc3c2nnn3Cc2ccccc2Cl)CC1	·	·	·	8.4*
CCOc1ccc(-c2[nH]ncc2Oc2cccc(OC)c2)c(O)c1	85.8*	-24.1	14.9	-1.0
CCOc1ccc2[nH]c(=O)c(CN(CC3CCCN3CC)C(=O)NCc3ccccc3)cc2c1 (configuration not stated)	-12.3	-22.1	24.5*	0.5
Cc1cccn2c(=O)c(C=NCCO)c(Nc3ccc(Cl)cc3)nc12	·	·	·	8.9*
Cc1cc(C)n2nc(N)c(N=Nc3ccc(Cl)cc3)c2n1	-34.0	-3.4	7.0	9.5*
CCCC(=O)NC(=S)Nc1nc(-c2ccc(OC)cc2)cs1	-24.0	3.1	1.9	10.1*
Cc1ccc(-c2[nH]ncc2/C=C(\C#N)C(=O)NC2CCCCC2)cc1	-9.3	-9.2	70.1*	1.5
Cc1cc(NC(=O)CSc2nnc(C)n2-c2ccccc2C)no1	·	·	·	2.7
SMILES	BB579 growth dn	Yeast life ext	Measles CPE	RAM inhibit
O=C(N/N=C/C=C/c1ccccc1)NC1CCCCC1	·	·	·	0.0
CCOC(=O)CCSc1nc(C)c2ccccc2n1	-48.8	-15.3	56.4*	1.7
COc1ccc(S(=O)(=O)NC(C)C)cc1C(=O)N1CCOCC1	·	·	·	-1.1
CS(=O)(=O)C1=NSC2=NC(=O)/C(=C\c3ccc(-c4ccccc4)o3)C(=N)N21	-2.4	1.6	2.4	3.0
COCCn1c(SCC(=O)Nc2ccc(C)cc2)nc2c(oc3ccccc32)c1=O	-36.1	85.4*	3.0	2.3
C=CCSc1nnc(NC(=O)c2nc(SCC)ncc2Cl)s1	-5.8	9.3	11.5	8.4*
Cc1ccc(N(C(=O)Cn2nnc(-c3ccc(F)cc3)n2)C(C(=O)NC(C)(C)C)c2ccncc2)cc1 (configuration not stated)	·	·	·	2.8
O=C(CCCCCNC(=O)c1ccccc1)C[N+](=O)[O-]	·	·	·	1.5
COC(=O)CCC(=O)c1oc2ccccc2c1NC(=O)CCCN1C(=O)c2ccccc2C1=O	-40.5	25.7	5.7	8.9*
